Experimental data reported in publication PMC5598404 (Toxicology Reports, 2015).

Legend:
[1] = test system: human breast cancer Sk-Br-3 cells; assay: CytoTox 96 Non-Radioactive Cytotoxicity Assay, breast cancer Sk-Br-3 cells; format: cell-based
In short: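 Sk-Br-3 cells (ATCC) were kept in ATCC-formulated medium under 5% CO2 at 37 °C, plated at 10,000 cells/well and grown to 70–80% confluence. They were then exposed for 24 h or 48 h to test compounds from DMSO stocks at 400, 200, 100, 50 and 25 μg/mL. Cells given 2% DMSO (final) were the negative control. Cytotoxicity was read by CytoTox 96 kit in three independent experiments, each run in triplicate.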

[2] = test system: human breast cancer MCF7 cells; assay: CytoTox 96 Non-Radioactive Cytotoxicity Assay, breast cancer MCF7 cells; format: cell-based; settings: MCF7, 12.5-200 μg/mL, 24 h and 48 h
In short: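 MCF7 cells from ATCC, grown in ATCC-formulated medium at 37 °C and 5% CO2. Seeded at 10,000 cells/well and grown to 70–80% confluence. Test compounds (DMSO stocks) were added at 200, 100, 50, 25 and 12.5 μg/mL (≈ μM, MW ~1000) for 24 h and 48 h. Negative control was 2% final DMSO. Read by CytoTox 96 kit; three independent experiments, each in triplicate.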

[3] = contain methionine sulfoxide in their ring; cited from earlier work

NαC-[Met-Leu-Val-Phe-Pro-Leu-Phe-Ile] (head to tail) [[MetO]-LOB1, [1-8-NαC],[1-Rs,Ss-MetO]-linusorb-B1]
Cytotoxicity towards Sk-Br-3 cells, 24 h, 400 μg/mL ([1]; Sk-Br-3, 24 h exposure, 400 μg/mL, three independent experiments in triplicate): 28% | Concentration dependence of cytotoxicity towards Sk-Br-3 cells ([1]; Sk-Br-3, 24 h exposure, 25-400 μg/mL): only showed cytotoxicity at 400 μg/mL | Cytotoxicity towards Sk-Br-3 cells, 48 h, 400 μg/mL ([1]; Sk-Br-3, 48 h exposure, 400 μg/mL, three independent experiments in triplicate): maintained their respective cytotoxicity | Effect on MCF7 cells (in words) [2]: small cytoprotective effects | Relative hydrophobicity of methionine sulfoxide LOBs [3]: less hydrophobic than their methionine containing counterparts
